Laboratory results from ChEMBL document CHEMBL1148497 (Bioorg Med Chem Lett, 2006).

Experiments:
[1] = system: HPAC; experiment: Cytotoxicity against human HPAC cell line; type: functional, cell-based
In short: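 Human pancreatic ductal carcinoma HPAC cells grown in 1:1 DMEM/Ham's F-12 with 10% FBS at 37 °C, seeded at 2 × 10^3 cells/well. After 24 h, compounds were added from DMSO stocks (final DMSO 0.1%) for 72 h. WST-1 was then added for 3 h at 37 °C and absorbance read at 450 nm.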

[2] = system: Mus musculus; experiment: Hepatic toxicity in BALB/c mouse at 0.5 mg/kg, ip; type: organism-based; design: dose 0.5 mg/kg, route intraperitoneal; settings: in vivo
[3] = system: Mus musculus; experiment: Toxicity in BALB/c mouse at 0.5 mg/kg, ip; type: organism-based; design: dose 0.5 mg/kg, route intraperitoneal; settings: in vivo

**Q.** For `CCC(=C/[C@H](C)C/C=C/C(C)=C/[C@@H](CO)C(=O)[C@@H](C)[C@H](O)[C@@H](C)C/C(C)=C/C(=O)O)/C=C/[C@H]1CC(C)=CC(=O)O1`, which IC50 [1] is on record?
**A.** Its IC50 is 0.309 nM.

**Q.** And the Activity [2]?
**A.** The Activity was “Non-toxic”.

**Q.** And the Activity [3]?
**A.** Its Activity is “Non-toxic”.
